Most compounds without a hit are left out; they make up all but 2.7% or so of the library.
V1aR counter: activates human V1a receptor in oxytocin agonist counter-screen; P37288; CHO-V1R cells, Fluo-8 calcium fluorescence, agonist mode; 0% DMSO, 100% 3 nM vasopressin; activation, % at 3 µM; hit rate 0.25% among 320,000;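 active = activation above the mean activation of all tested compounds plus 3 SD, per screening run, cut at about 20% in these data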;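 note: signal is peak over basal fluorescence ratio across a 100 second FLIPR read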
Target sequence (P37288 whole entry, looked up): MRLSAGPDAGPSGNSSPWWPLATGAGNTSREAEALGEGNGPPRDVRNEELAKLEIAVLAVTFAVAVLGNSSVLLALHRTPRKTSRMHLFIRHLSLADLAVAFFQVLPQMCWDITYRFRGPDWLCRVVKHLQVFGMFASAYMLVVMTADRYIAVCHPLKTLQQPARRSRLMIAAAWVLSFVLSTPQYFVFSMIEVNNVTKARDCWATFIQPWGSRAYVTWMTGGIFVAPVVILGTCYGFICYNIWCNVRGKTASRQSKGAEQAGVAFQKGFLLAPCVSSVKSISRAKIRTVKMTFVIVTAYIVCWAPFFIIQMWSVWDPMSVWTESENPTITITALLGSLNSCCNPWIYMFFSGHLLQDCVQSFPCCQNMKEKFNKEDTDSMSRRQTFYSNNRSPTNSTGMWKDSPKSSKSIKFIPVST
OXTR potentiator: potentiators of human oxytocin receptor; activation, % at 3 µM; P30559; CHO-OTR cells, Fluo-8 calcium fluorescence, potentiator mode; 0% = oxytocin EC15, 100% = EC100; hit rate 0.061% among 320,000; AID 2445;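 active = activation above that plate's cutoff, the mean activation of tested compounds plus 3 SD, cut at about 6.6% in these data, passing the limit was not always enough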;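 note: 100% uses oxytocin at 75 nM as the full agonist control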
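Measured by – Fluo-8 calcium dye fluorescence · Test system – human OTR in CHO cells · Dosing – one concentration, 3.0 µM compound · Controls – EC15 oxytocin alone as 0%, 75 nM oxytocin as 100% · Evaluation – normalized max/min fluorescence ratio, % activation · Timing – 6 min pre-incubation, 100 s read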
OX1R antag-1: blocks the human orexin 1 receptor; hit rate 0.43% among 330,000; inhibition, % at 5 µM; CHO/OX1R cells, Fluo-8 calcium fluorescence, orexin A; AID 434989;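 active = inhibition above its plate's threshold, mean inhibition of all tested compounds on the plate plus 3 SD, cut at about 37% in these data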;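 note: 0% = orexin A challenge wells and 100% = SB-334867-A antagonist wells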
OXTR ag: agonists of human oxytocin receptor. CHO-OTR cells, Fluo-8 calcium fluorescence; normalized: DMSO 0%, oxytocin 100%. activation, % at 3 µM. hit rate 0.32% among 320,000. AID 2435;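 active = activation above the mean of all tested compounds plus 3 SD, cutoff set per screening run, cut at about 20% in these data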;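 note: peak over basal fluorescence ratio from a 100 s FLIPR kinetic read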
OX1R antag-2: blocks the human orexin 1 receptor | inhibition, % at 6.6 µM | hit rate 1.8% among 330,000 | O43613 | OX1R-expressing cells, FRET antagonist read-out; in the data active = inhibition mostly above about 38%, no sharp cut-off; inactive = mostly below about 40%;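 note: 0% = agonist challenge alone and 100% = reference antagonist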
CHO parental Ca: counter-screen: ATP calcium response change in parental CHO cells; AID 463079; parental CHO-K1, ATP-induced calcium, Fluo-8 fluorescence; inhibition, % at 5.6 µM; hit rate 0.63% among 330,000;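 active = inhibition above that plate's mean sample inhibition plus 3 SD, cut at about 26% in these data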;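 note: 0% = ATP-challenged DMSO wells and 100% = DMSO wells without ATP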
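Measured by: calcium-sensitive Fluo-8 fluorescence / Test system: CHO parental line / Controls: ATP-challenged DMSO wells low, unchallenged DMSO wells high / Measure: % inhibition / Compound: single nominal dose of 5.6 µM per compound / Replicates: single well per compound, no replicates / Reagent: ATP as calcium-mobilizing challenge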
* marks the source's active call; other numbers are inactive results.

SMILES	V1aR counter	OXTR potentiator	OX1R antag-1	OXTR ag	OX1R antag-2	CHO parental Ca
C=CCCCN(Cc1ccccc1)S(=O)(=O)c1ccccc1Br	1.0	-6.7	27.3	-0.5	20.9	44.0*
CCOC(=O)C1CCCN(c2ncnc3c2oc2ccccc23)C1 (stereo unspecified)	8.8	-34.6	55.3*	12.6	89.5*	40.2*
CCc1cccc2c(C(=O)COC(=O)/C=C/c3ccccc3OC)c[nH]c12	0.8	-10.3	-5.1	0.0	63.1*	-14.5
CCNS(=O)(=O)c1ccc(CCC(=O)N2CCN(c3ccccc3F)CC2)cc1	-0.8	-2.3	-11.0	-1.9	7.0	-16.4
O=C(Nc1ccc(Cl)c(C(F)(F)F)c1)[C@@H]1CC=C[C@@H]2CCN(C3CC3)C(=O)[C@@H]21	0.1	-7.2	-10.1	-0.9	62.2*	-26.9
O=C(CCNS(=O)(=O)c1ccccc1)OCC(=O)c1ccc[nH]1	-0.2	-8.2	-3.3	0.9	18.7	-12.8
COc1ccc(C(=O)OCC(=O)Nc2ncc([N+](=O)[O-])s2)cc1OC	1.5	0.7	-2.1	3.2	19.1	-3.0
COn1c(=O)c(-c2ccc(C)cc2)[n+]([O-])c2ccccc21	0.2	-8.6	-16.4	-1.2	33.1	-15.8
COc1ccc(C(=O)N2CCCC(CCC(=O)NCc3ccccc3F)C2)c(OC)n1 (stereo unspecified)	0.3	-2.2	-12.0	0.3	8.9	-15.6
COc1ccc(/C(O)=C2/C(=O)C(=O)N(CCN(C)C)C2c2ccccn2)cc1OC (stereo unspecified)	0.1	-4.6	-4.3	0.9	52.4	-4.2
O=C(Cc1c(Cl)cccc1Cl)N1CCN(S(=O)(=O)c2cccs2)CC1	0.3	-7.5	-0.6	0.0	-1.9	-9.3
CC(C)(C)c1ccc(C(=O)OC/C(O)=C(\C#N)c2nc3ccccc3s2)cc1	0.4	-4.4	8.2	1.0	27.4	-2.7
N#Cc1cc([N+](=O)[O-])ccc1NC(=O)CSc1n[nH]c(=O)[nH]c1=O	0.0	-8.3	-12.9	0.6	44.9*	-13.4
O=C(NCC[C@@H]1C[C@@H]2C=C[C@H]1C2)c1cc(COc2ccc(F)cc2F)on1	0.9	-5.5	-5.9	0.0	10.1	-11.4
Cc1cc(NC(=O)COC(=O)c2cc([N+](=O)[O-])ccc2N2CCOCC2)ccc1Br	-1.6	-12.3	-17.8	-1.7	36.9*	6.5
Cc1cc(C)c(NC(=O)c2ccccc2CCc2ccccc2)c(C)c1	2.0	-5.9	30.8	0.7	41.2*	6.8
C=CCn1c(-c2ccc(S(=O)(=O)N3CCOCC3)cc2)csc1=Nc1ccccc1	8.6	-8.3	4.2	11.3	18.7	39.3*
CC(C)C[C@H]1C(=O)N2CCC[C@H]2[C@]2(O)O[C@](NC(=O)C3C=C4c5cccc6[nH]c(Br)c(c56)C[C@H]4N(C)C3)(C(C)C)C(=O)N12 (stereo partly specified)	-0.2	-16.3	-6.8	-1.6	58.1*	-17.6
C#CCOCCOCCOCCNc1nc(N2CCN(C(=O)CCCCCCCCCCNC(=O)[C@H](CCCCN)n3cc(C[C@@H](C)CC)nn3)CC2)nc(N2CCN(C(=O)CCCCCCCCCCNC(=O)[C@H](CCCCN)n3cc(C[C@@H](C)CC)nn3)CC2)n1	14.5	-11.1	33.5	11.0	-9.3	100.9*
COc1cccc(OC)c1C(=O)Nc1sc2c(c1C#N)CCC2	-1.0	-16.4	-11.4	-2.3	54.8*	-6.2
CC(C)Oc1cccc(C2NC(=O)c3ccccc3O2)c1 (stereo unspecified)	-0.2	-1.6	-10.9	-1.1	5.4	-14.0
CCc1ccc(/C=N/NC(=O)c2nnn(-c3nonc3N)c2C(C)C)cc1	47.4*	-5.9	-46.6	55.3*	3.7	-19.6
CC1CCc2nc(NC(=O)C3COc4ccccc4O3)sc2C1 (stereo unspecified)	2.3	-2.6	-32.0	0.5	39.1*	-20.9
Cc1ccc(C(=O)N(CC(=O)NC2CCCCC2)c2ccccc2C)s1	-1.6	-4.0	-10.4	-1.7	22.4	-12.7
O=C(Nc1ccccc1)c1ccc(CN2CCc3ccccc3C2)cc1	0.7	-2.2	-16.9	0.1	18.3	-1.3
CC(=O)Oc1c(C)c(=O)n(C)c2ccccc12	1.3	-2.7	-13.2	-0.8	7.2	-10.7
O=c1oc(-c2ccc([N+](=O)[O-])cc2)nc2ccccc12	-1.0	-12.8	2.3	-0.8	20.4	-6.7

High-throughput results as filed in PubChem BioAssay.
